Source: ChEMBL document CHEMBL2417498, “Design and synthesis of 6,7-methylenedioxy-4-substituted phenylquinolin-2(1H)-one derivatives as novel anticancer agents that induce apoptosis with cell cycle arrest at G2/M phase” (Bioorg Med Chem, 2013)
Active and inactive are the calls of the source. No cut-off for these calls is given here.

Columns and labels:
A498 = assay: Cytotoxicity against human A498 cells after 48 hrs by MTT assay; type: functional, cell-based; details: A498, 48 h
In short: (§1)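 Log-phase tumour cells grown in RPMI-1640 with 10% FBS, penicillin/streptomycin and 1% L-glutamine at 37 °C, 5% CO2. Cells treated with vehicle or a range of concentrations for 48 h. Growth measured by MTT reduction, absorbance at 570 nm. IC50 is the concentration giving 50% proliferation inhibition, from 3 independent experiments.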

[1] = Cytotoxicity against human Hep3B cells after 48 hrs by MTT assay; type: functional, cell-based, Hep 3B2
In short: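 Detroit 551 normal skin cells and Hep 3B hepatoma cells grown in DMEM with 10% FBS, penicillin/streptomycin and 1% L-glutamine at 37 °C, 5% CO2. Log-phase cells treated with vehicle or a range of concentrations for 48 h. MTT reduction read at 570 nm. IC50 (50% proliferation inhibition) taken from 3 independent experiments.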

SK-OV-3 = assay: Cytotoxicity against human SKOV3 cells after 48 hrs by MTT assay; type: functional, cell-based; details: SK-OV-3, 48 h; in short: as §1
HL-60 [2] = assay: Cytotoxicity against human HL60 cells after 48 hrs by MTT assay; type: functional, cell-based; details: HL-60, 48 h; in short: as §1
[3] = Cytotoxicity against human 2774 cells after 48 hrs by MTT assay; type: functional, cell-based
HL-60 [4] = assay: Increase in cyclin B1 expression in human HL60 cells at 0.25 to 1 uM after 24 hrs by Western blot analysis; type: functional, cell-based
In short: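 HL-60 cells treated 24 h at the indicated concentrations, harvested, lysed (30 min on ice, 12,000 g spin), protein by Bradford; samples run on 10% SDS-PAGE, transferred to nitrocellulose, immunodetected by chemiluminescence.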

[5] = Cell cycle arrest in human H460 cells assessed as accumulation at G2/M phase at 5 uM after 24 hrs by propidium iodide staining-based FACS analysis (reference value: 10.73%); type: functional; details: NCI-H460
In short: (§2)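 H460 cells treated 24 h with 1.0, 2.5 or 5.0 µM; washed in PBS, fixed overnight in 70% ice-cold ethanol at −20 °C, stained 30 min in the dark with 0.1% Triton X-100, 0.2 mg/mL RNase and 20 µg/mL propidium iodide; DNA content by flow cytometry, phase distribution from histogram modelling.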

[6] = Cell cycle arrest in human H460 cells assessed as accumulation at S phase at 5 uM after 24 hrs by propidium iodide staining-based FACS analysis (reference value: 43.08%); type: functional; details: NCI-H460; in short: as §2
[7] = Cell cycle arrest in human H460 cells assessed as accumulation at G0/G1 phase at 2.5 uM after 24 hrs by propidium iodide staining-based FACS analysis (reference value: 46.19%); type: functional; details: NCI-H460; in short: as §2
[8] = Cell cycle arrest in human H460 cells assessed as accumulation at G0/G1 phase at 1 uM after 24 hrs by propidium iodide staining-based FACS analysis (reference value: 46.19%); type: functional; details: NCI-H460; in short: as §2
[9] = Cell cycle arrest in human H460 cells assessed as accumulation at sub G1 phase at 2.5 uM after 24 hrs by propidium iodide staining-based FACS analysis (reference value: 3.07%); type: functional; details: NCI-H460; in short: as §2
HL-60 [10] = assay: Cell cycle arrest in human HL60 cells assessed as accumulation at G2/M phase at 1 uM after 24 hrs by propidium iodide staining-based FACS analysis (reference value: 10.51%); type: functional
HL-60 [11] = assay: Cell cycle arrest in human HL60 cells assessed as accumulation at G0/G1 phase at 0.25 uM after 24 hrs by propidium iodide staining-based FACS analysis (reference value: 39.80%); type: functional
HL-60 [12] = assay: Cell cycle arrest in human HL60 cells assessed as accumulation at sub G1 phase at 0.25 uM after 24 hrs by propidium iodide staining-based FACS analysis (reference value: 0.35%); type: functional
NCI-H460 = assay: Induction of apoptosis in human H460 cells assessed as appearance of nuclear fragmentation at 1 to 5 uM after 24 hrs by Hoechst 33258 staining-based microscopy; type: functional, cell-based
In short: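 H460 plated at 5×10⁴ cells/well and incubated 24 h with 1.0, 2.5 or 5.0 µM; stained with 5 µg/mL Hoechst 33258 for 10 min, washed twice in PBS, fixed in 4% paraformaldehyde 10 min at 25 °C; nuclei scored for chromatin condensation, fragmentation and apoptotic bodies by fluorescence microscopy; 0.1% DMSO control.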

HL-60 [13] = assay: Induction of apoptosis in human HL60 cells assessed as appearance of apoptotic bodies at 0.25 to 1 uM after 24 hrs by Hoechst 33258 staining-based microscopy; type: functional, cell-based
In short: (§3)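 HL-60 seeded at 1×10⁵ cells/well, treated 24 h with 0.25, 0.5 or 1.0 µM; nuclei stained 10 min with 5 µg/mL Hoechst 33258, PBS-washed twice, fixed 10 min in 4% PFA at 25 °C; apoptotic morphology imaged by fluorescence microscopy against 0.1% DMSO-treated cells.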

HL-60 [14] = assay: Induction of apoptosis in human HL60 cells assessed as chromatin condensation at 0.25 to 1 uM after 24 hrs by Hoechst 33258 staining-based microscopy; type: functional, cell-based; in short: as §3

COc1ccc(-c2cc(=O)[nH]c3cc4c(cc23)OCO4)c(OC)c1
IC50 (A498): 48000 nM
IC50 [1]: 1000 nM
IC50 (SK-OV-3): 400 nM
IC50 (HL-60 [2]): 400 nM
IC50 [3]: 400 nM
Activity (HL-60 [4]): Active
Activity [5]: 68.2%
Activity [6]: 22.4%
Activity [7]: 9.6%
Activity [8]: 1.57%
Activity [9]: 11.7%
Activity (HL-60 [10]): 40.54%
Activity (HL-60 [11]): 41.36%
Activity (HL-60 [12]): 13.88%
Activity (NCI-H460): Active
Activity (HL-60 [13]): Active
Activity (HL-60 [14]): Active
